Shown are actives, neighbours in structure and some others; about 3% of the full set was active somewhere.
Exocytosis inh – lytic granule exocytosis inhibition; TALL-104 LAMP-1 surface exposure, flow cytometry; cells stimulated with thapsigargin and PMA; inhibition, % at 10 µM; 0.66% of 360,000 active;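 active = inhibition above about 55%, limit read from the data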
iPSC survival up – hiPSC single-cell survival enhancement | ATPlite luminescence; 100% = ROCK inhibitor wells, 0% = DMSO | 0.044% of 360,000 active | survival enhancement, % at 20 µM | AID 602274; in the data active = survival enhancement above about 18%;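 note: cells exposed to compounds for 16 hours before the ATP read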
MIN6 prolif – inducers of beta-cell replication in MIN6 cells | MIN6 cells proliferation, ATPlite luminescence, 48 h; cells starved in 0.2% serum; 100% = growth in 10% serum | proliferation, % at 10 µM | 0.29% of 330,000 active | AID 2380;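 active = compounds whose signal lies at least 3.5 SD above the mean of all wells on their plate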;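 note: 0% = DMSO-treated cells in low-serum medium and 100% = 10% serum control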
MPTP inh – inhibitors of mitochondrial permeability transition pore; 1.4% of 360,000 active; isolated mouse mitochondria, Ca2+ swelling absorbance, 30 min; inhibition, % at 10 µM;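 active = inhibition of 50% or more, scaled per plate between neutral and stimulator controls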;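 note: 0% = DMSO wells given calcium and 100% = 1 mM EGTA wells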
Apaf1 inhib – blocks human Apaf-1 apoptosome activity. reconstituted apoptosome caspase-3 activity, DEVD-Rh110 fluorescence. AID 489030. inhibition, % at 20 µM. 0.71% of 330,000 active; active = inhibition of at least 40% at 20 µM;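 note: plate controls were DMSO wells for no effect and DEVD-CHO caspase inhibitor wells for full effect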
Target sequence (O14727 whole entry, looked up): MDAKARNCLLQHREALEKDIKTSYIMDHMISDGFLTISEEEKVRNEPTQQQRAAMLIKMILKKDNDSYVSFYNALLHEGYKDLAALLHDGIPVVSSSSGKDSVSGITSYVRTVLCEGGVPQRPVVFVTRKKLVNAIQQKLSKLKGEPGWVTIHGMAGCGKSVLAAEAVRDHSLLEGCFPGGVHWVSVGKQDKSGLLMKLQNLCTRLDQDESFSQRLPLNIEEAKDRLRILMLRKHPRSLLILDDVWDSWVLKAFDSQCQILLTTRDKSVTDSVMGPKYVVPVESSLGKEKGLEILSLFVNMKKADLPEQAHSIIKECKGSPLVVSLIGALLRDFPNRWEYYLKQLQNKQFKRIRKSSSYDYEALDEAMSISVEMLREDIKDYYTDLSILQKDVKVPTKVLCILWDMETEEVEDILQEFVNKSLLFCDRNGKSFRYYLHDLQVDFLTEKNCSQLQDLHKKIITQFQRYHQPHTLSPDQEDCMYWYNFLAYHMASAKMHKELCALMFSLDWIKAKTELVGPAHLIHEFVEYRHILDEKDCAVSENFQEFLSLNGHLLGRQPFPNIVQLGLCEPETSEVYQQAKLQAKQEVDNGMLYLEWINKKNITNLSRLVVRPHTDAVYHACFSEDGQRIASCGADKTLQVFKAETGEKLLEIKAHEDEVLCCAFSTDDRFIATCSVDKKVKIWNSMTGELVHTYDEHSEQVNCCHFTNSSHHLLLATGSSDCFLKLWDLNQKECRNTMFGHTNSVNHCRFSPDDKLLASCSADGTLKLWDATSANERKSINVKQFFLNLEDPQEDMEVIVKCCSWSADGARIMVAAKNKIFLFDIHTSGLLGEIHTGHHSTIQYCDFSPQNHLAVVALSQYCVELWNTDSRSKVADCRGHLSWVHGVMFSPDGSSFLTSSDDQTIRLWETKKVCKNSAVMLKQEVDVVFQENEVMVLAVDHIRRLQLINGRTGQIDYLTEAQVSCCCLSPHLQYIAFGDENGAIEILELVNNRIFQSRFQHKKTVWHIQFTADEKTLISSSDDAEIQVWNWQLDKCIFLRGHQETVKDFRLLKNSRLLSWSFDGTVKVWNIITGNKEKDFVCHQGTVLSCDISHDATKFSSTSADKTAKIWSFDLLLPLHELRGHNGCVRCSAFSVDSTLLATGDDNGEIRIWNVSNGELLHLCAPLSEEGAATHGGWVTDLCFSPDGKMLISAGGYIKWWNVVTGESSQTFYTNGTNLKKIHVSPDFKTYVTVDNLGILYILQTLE
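Assay system – apoptosome proteins · Medium – Hepes buffer, pH 7.5 · Also added – cytochrome c with DEVD-Rh110 · Timing – 30 min compound preincubation, 50 min activation, room temperature · Detection – Rh110 fluorescence, excitation 480 nm, emission 540 nm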
UBC13 inh – inhibitors of human UBC13 polyubiquitin chain formation. TR-FRET. inhibition, % at 20 µM. 0.47% of 330,000 active. AID 485273; in the data active = inhibition above about 45%, passing the limit was not always enough
MPTP counter – membrane potential counter-screen of mitochondrial pore inhibitors | shares compounds with MPTP inh | isolated mitochondria, Rhodamine 123 fluorescence | inhibition, % at 10 µM | 78% of 5,000 active | AID 624504; in the data active = inhibition above about 22%;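 note: 0% = DMSO vehicle and 100% = positive control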
MPTP swell DR – MPTP inhibition, dose response swelling confirmation; shares compounds with MPTP inh; isolated mitochondria swelling, absorbance; IC50, µM; 58% of 780 active; in the data active = IC50 below about 20 µM
MPTP cs DR – counter-screen for mitochondrial permeability transition pore inhibitors, dose response; shares compounds with MPTP inh; IC50, µM; isolated mitochondria counterscreen, fluorescence read-out; 49% of 780 active; AID 651564; in the data active = IC50 below about 80 µM
Granule exo CP1 – lytic granule exocytosis inhibition. shares compounds with Exocytosis inh. TALL-104 cells, LAMP-1 externalization, flow cytometry; stimulated with PMA plus thapsigargin. inhibition, % at 10 µM. 11% of 1,500 active. AID 651954; in the data active = inhibition above about 60%;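 note: 0% = stimulated vehicle wells and 100% = unstimulated wells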
* = called active by the depositor; ? = inconclusive; · = no result shown.

SMILES	Exocytosis inh	iPSC survival up	MIN6 prolif	MPTP inh	Apaf1 inhib	UBC13 inh	MPTP counter	Granule exo CP1	others
S=c1nccc(-c2ccc3c(c2)CCO3)[nH]1	59.2*	-0.1	-3.9	0.4	-10.1	-0.5	·	-12.4
C=CCn1c(SCC(=O)Nc2cc(C)on2)nc2ccccc21	-4.9	0.7	·	0.2	·	·	·	·
Cc1cc(N2CCN(C)CC2)nc2ccc(NC(=S)N3CCCCCC3)cc12	7.2	0.0	-1.2	17.5	-0.9	14.5	·	·
COc1cccc(CNC(=O)c2ccncc2)c1	1.6	0.0	-1.4	-0.3	6.3	0.3	·	·
COc1cc2c(cc1Cl)/C(=C\CCN(C)C)c1ccccc1S2	-6.3	-1.1	0.0	0.2	10.1	25.3	·	·
NCCc1c(-c2ccccc2)n(-c2ccccc2)c2ccccc12	90.6*	-0.9	-5.5	78.8*	26.0	41.1	-13.9	69.8*
Cc1nc2sc(C#N)c(N)c2c2c1CCCC2	2.7	-2.2	5.0	-2.1	12.5	7.1	·	·
C(=C\c1nc(N2CCCCCC2)c2ccccc2n1)/c1ccccc1	58.2*	-0.1	0.0	65.0*	12.3	25.5	93.3*	32.0
CCC(=O)c1ccccc1OCCCN1CCC(Cc2ccccc2)CC1	65.0*	-0.5	-3.5	69.0*	3.4	11.5	60.4*	-8.3
COc1ccccc1CNc1nc(NCc2ccc3occc3c2)c2sccc2n1	92.8*	-2.2	·	71.7*	·	·	99.5*	89.9*
O=S(=O)(NCc1ccccn1)c1ccccn1	0.2	2.6	-1.2	-0.1	2.3	6.7	·	·
O=C(NCC1CC1(Cl)Cl)Nc1ccc(Cl)c(Cl)c1 (stereo not drawn)	89.6*	-0.1	-4.3	62.4*	12.3	10.0	94.5*	-11.9
O=C(Nc1ccc(Oc2ccccc2)cc1)c1csc([C@@H]2O[C@H](CO)[C@H](O)[C@H](O)[C@H]2O)n1	13.9	-0.8	·	1.6	·	·	·	·
Cc1ccc(/C=C\c2nccc3c2[nH]c2ccccc23)cc1	74.9*	-0.3	-6.0	74.7*	0.9	2.1	61.5*	4.4
COC(=O)[C@@]12C[C@@H](CC(=O)N3CCN(C(=O)C4CC4)CC3)C(=O)N(Cc3ccc4c(c3)OCO4)C1=CCC(C)(C)C2	1.4	·	·	-0.7	·	·	·	·
Cc1cc(Cn2nnc3ccccc32)c(O)c(C(C)(C)C)c1	1.9	-0.8	-7.8	52.9*	14.0	7.3	94.0*	·
Cc1ccc(S(=O)(=O)n2ccc3c(OCCOCCNCc4ccc(F)cc4)cccc32)cc1	74.8*	-0.7	-6.6	67.5*	26.4	38.5	85.6*	68.8*
c1ccc(-c2cc3nc(NCC4CC4)nc(NCC4CCCCC4)c3s2)cc1	57.0*	-4.1	·	74.6*	·	·	97.3*	31.9
Cc1cc(C(=O)CSc2nc3ccccc3[nH]2)c(C)n1CC1CCCO1 (stereo not drawn)	89.6*	-0.6	-5.3	71.4*	-9.8	3.7	84.8*	76.8*
Cn1ccc2c(-c3ccc(C(=O)O)cc3)cc3c(c21)C1CCC3O1 (stereo not drawn)	-3.0	1.9	·	-2.4	·	·	·	·
CCOc1cc(CNCc2ccccc2)ccc1OCc1ccc(Cl)cc1	90.4*	-0.3	-6.3	67.7*	26.0	26.9	73.2*	22.0
COCCNC(=O)CN1C(=O)NC2(CCCc3cc(OC)ccc32)C1=O (stereo not drawn)	1.0	-0.4	-0.6	2.3	-0.7	0.1	·	·
CCc1ccc(C(=O)NCc2ccc(Cl)cc2)cc1	1.1	-1.1	0.0	2.1	1.1	12.3	·	·
O=c1oc2ccccc2c(Nc2cccc3ccccc23)c1[N+](=O)[O-]	-1.6	0.1	0.0	66.8*	17.0	-21.6	79.5*	·
COc1ccc(-n2[nH]c3c(cnc4ccccc43)c2=O)cc1	-0.5	0.6	·	-0.9	·	·	·	·
SMILES	Exocytosis inh	iPSC survival up	MIN6 prolif	MPTP inh	Apaf1 inhib	UBC13 inh	MPTP counter	Granule exo CP1	others
CC(=O)N1CCN(C(=O)c2cc(S(=O)(=O)N3CCCCC3)ccc2Cl)CC1	0.6	0.9	-0.3	-2.1	-2.2	-0.2	·	·
O=C(Nc1cc(C(F)(F)F)ccc1N1CCOCC1)c1cccc(S(=O)(=O)N2CCOCC2)c1	3.6	-2.1	·	-2.3	·	·	·	·
O=C(CCCN1CCC(O)(c2cccc(C(F)(F)F)c2)CC1)c1ccc(F)cc1	18.6	-4.3	-6.5	4.0	19.3	26.4	·	·
OC(CNCCC(c1ccccc1)c1ccccc1)COc1ccccc1 (stereo not drawn)	74.5*	-0.6	-6.3	76.8*	2.7	18.7	15.2	-3.9	MPTP swell DR=2.86*;MPTP cs DR=17.7*
CN1CCN(c2ccc(NC(=O)c3cccc(OCc4ccccc4)c3)cc2)CC1	58.3*	-2.5	-3.6	107.0*	19.5	32.1	-17.2	21.9	MPTP swell DR=6.58*;MPTP cs DR=>80
CC(C)C1Cc2c(sc3[nH]c(=S)n(Cc4ccccc4)c(=O)c23)CO1 (stereo not drawn)	4.1	1.2	-3.7	81.2*	-9.4	?	26.2*	·
Cc1cc(N2CCN(C)CC2)nc2ccc(NC(=S)N3CCCCC3)cc12	-0.6	-0.7	·	0.0	·	·	·	·
COc1cccc(CN(C)C(=O)CN2C(=O)NC(c3ccccc3)(c3ccccc3)C2=O)c1	-1.4	-0.6	-3.6	-1.8	15.4	15.2	·	·
O=S(=O)(Nc1cccnc1)c1cccc(C(F)(F)F)c1	9.9	-2.2	-3.4	-0.7	12.9	-6.7	·	·
CCN(CC(=O)Nc1ccc(OC)cc1)C(=O)c1ccc(N2CCCC2=O)cc1	-5.3	-0.5	-3.3	-1.1	37.4	22.2	·	·
Cc1ccc2sc(N(CCCN(C)C)C(=O)c3ccc(S(=O)(=O)N(C)Cc4ccccc4)cc3)nc2c1C	66.0*	-0.5	-7.1	70.7*	31.8	38.9	-9.6	58.4
Cc1ccc(C(=O)NC2CCCc3c2cnn3-c2ccc(F)cc2F)cn1 (stereo not drawn)	3.7	-0.5	-7.0	51.7*	-4.0	3.2	91.2*	·
CCN1CCN(c2ccc(NC(=O)CCc3c(C)nc4c(-c5ccccc5)c(C)nn4c3C)cc2)CC1	56.1*	0.0	-5.8	53.9*	48.5*	32.5	-24.6	28.2	MPTP swell DR=14.9*;MPTP cs DR=>80
O=C(CSc1nc2nc(-c3cccs3)cc(C(F)(F)F)c2c(=O)[nH]1)Nc1ccc(F)c(F)c1	2.1	2.6	-6.1	76.4*	14.5	-17.0	50.3*	·

Bioassay records as filed in PubChem.
